ChEMBL document CHEMBL4043298, “Discovery of a Potent (4 R,5 S)-4-Fluoro-5-methylproline Sulfonamide Transient Receptor Potential Ankyrin 1 Antagonist and Its Methylene Phosphate Prodrug Guided by Molecular Modeling” (J Med Chem, 2018)
In brackets after ≈: the same amount, converted by molar mass.

Assays:
[1] = Cmax in rat at 100 mg/kg, po; assay type: ADME, organism-based; parameters: dose 100 mg/kg, route oral; conditions: in vivo
How it was run: (§1)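 Rat oral dose of 30 or 100 mg/kg given as an amorphous suspension. Solid was dissolved in DMSO and precipitated into aqueous MCT, giving a final 15% DMSO/85% MCT. Plasma exposure measured over 0–24 h. The target multiple is unbound Cmax divided by the rat TRPA1 IC50.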

[2] = Clearance in rat liver microsomes; assay type: ADME, microsome
How it was run: (§2)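 Hepatic clearance predicted from human or rat liver microsome incubations.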

[3] = Oral bioavailability in rat at 1 mg/kg; assay type: ADME, organism-based; conditions: in vivo
[4] = Permeability across apical to basolateral side in MDCK cells; assay type: ADME, cell-based, Canis lupus familiaris; conditions: dog, read-out: permeability
[5] = target: Transient receptor potential cation channel subfamily A member 1 (Rattus norvegicus, UniProt Q6RI86); assay: Inhibition of rat TRPA1 expressed in HEK293 cells assessed as inhibition of cinnamaldehyde-induced Ca2+ influx preincubated for 20 mins followed by cinnamaldehyde induction by FLIPR assay; assay type: cell-based
[6] = Protein binding in rat plasma; assay type: ADME, cell-free; conditions: read-out: PPB (converted)
[7] = Cmax in rat at 1 mg/kg, po; assay type: ADME, organism-based; parameters: dose 1 mg/kg, route oral; conditions: in vivo
How it was run: (§3)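 Rat oral dose of 1 mg/kg in MCT vehicle (0.5% methylcellulose with 0.2% Tween 80 in water). Parent plasma exposure measured over 0–24 h. The target multiple is unbound Cmax divided by the rat TRPA1 IC50.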

[8] = Cmax in rat at 30 mg/kg, po; assay type: ADME, organism-based; parameters: dose 30 mg/kg, route oral; conditions: in vivo; how it was run: as §1
Rattus norvegicus [9] = assay: Volume of distribution at steady state in rat at 1 mg/kg, iv; assay type: ADME, organism-based; conditions: in vivo
hERG (KCNH2) = hERG (KCNH2) (Homo sapiens, UniProt Q12809); assay: Inhibition of human ERG at 10 uM by patch clamp assay relative to control
How it was run: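 hERG potassium channel inhibition measured by automated patch clamp at a single concentration of 10 μM.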

[10] = target: Transient receptor potential cation channel subfamily V member 1 (Homo sapiens, UniProt Q8NER1); assay: Inhibition of human TRPV1
[11] = Clearance in human liver microsomes; assay type: ADME, microsome; how it was run: as §2
[12] = AUC (0 to 24 hrs) in rat at 1 mg/kg, po; assay type: ADME, organism-based; parameters: dose 1 mg/kg, time < 24 hr, route oral; conditions: in vivo; how it was run: as §3
[13] = target: Transient receptor potential cation channel subfamily M member 8 (Homo sapiens, UniProt Q7Z2W7); assay: Inhibition of human TRPM8
[14] = Ratio of unbound Cmax in rat at 30 mg/kg, po to IC50 for rat TRPA1; how it was run: as §1
[15] = target: Transient receptor potential cation channel subfamily A member 1 (Homo sapiens, UniProt O75762); assay: Inhibition of human TRPA1 expressed in HEK293 cells assessed as inhibition of cinnamaldehyde-induced Ca2+ influx preincubated for 20 mins followed by cinnamaldehyde induction by FLIPR assay; assay type: cell-based
[16] = Ratio of unbound Cmax in rat at 100 mg/kg, po to IC50 for rat TRPA1; how it was run: as §1
[17] = Kinetic solubility of the compound; assay type: physicochemical; conditions: read-out: Kinetic_solubility
[18] = AUC (0 to 24 hrs) in rat at 100 mg/kg, po; assay type: ADME, organism-based; parameters: dose 100 mg/kg, time < 24 hr, route oral; conditions: in vivo; how it was run: as §1
[19] = Protein binding in human plasma; assay type: ADME, cell-free; conditions: read-out: PPB (converted)
[20] = Lipophilicity, log D of the compound at pH 7.4; conditions: buffer
[21] = Ratio of unbound Cmax in rat at 1 mg/kg, po to IC50 for rat TRPA1; how it was run: as §3
[22] = AUC (0 to 24 hrs) in rat at 30 mg/kg, po; assay type: ADME, organism-based; parameters: dose 30 mg/kg, time < 24 hr, route oral; conditions: in vivo; how it was run: as §1
Rattus norvegicus [23] = assay: Half life in rat at 1 mg/kg, iv; assay type: ADME, organism-based; conditions: in vivo

Sequence of Transient receptor potential cation channel subfamily A member 1 (Homo sapiens, UniProt O75762) (O75762 whole entry): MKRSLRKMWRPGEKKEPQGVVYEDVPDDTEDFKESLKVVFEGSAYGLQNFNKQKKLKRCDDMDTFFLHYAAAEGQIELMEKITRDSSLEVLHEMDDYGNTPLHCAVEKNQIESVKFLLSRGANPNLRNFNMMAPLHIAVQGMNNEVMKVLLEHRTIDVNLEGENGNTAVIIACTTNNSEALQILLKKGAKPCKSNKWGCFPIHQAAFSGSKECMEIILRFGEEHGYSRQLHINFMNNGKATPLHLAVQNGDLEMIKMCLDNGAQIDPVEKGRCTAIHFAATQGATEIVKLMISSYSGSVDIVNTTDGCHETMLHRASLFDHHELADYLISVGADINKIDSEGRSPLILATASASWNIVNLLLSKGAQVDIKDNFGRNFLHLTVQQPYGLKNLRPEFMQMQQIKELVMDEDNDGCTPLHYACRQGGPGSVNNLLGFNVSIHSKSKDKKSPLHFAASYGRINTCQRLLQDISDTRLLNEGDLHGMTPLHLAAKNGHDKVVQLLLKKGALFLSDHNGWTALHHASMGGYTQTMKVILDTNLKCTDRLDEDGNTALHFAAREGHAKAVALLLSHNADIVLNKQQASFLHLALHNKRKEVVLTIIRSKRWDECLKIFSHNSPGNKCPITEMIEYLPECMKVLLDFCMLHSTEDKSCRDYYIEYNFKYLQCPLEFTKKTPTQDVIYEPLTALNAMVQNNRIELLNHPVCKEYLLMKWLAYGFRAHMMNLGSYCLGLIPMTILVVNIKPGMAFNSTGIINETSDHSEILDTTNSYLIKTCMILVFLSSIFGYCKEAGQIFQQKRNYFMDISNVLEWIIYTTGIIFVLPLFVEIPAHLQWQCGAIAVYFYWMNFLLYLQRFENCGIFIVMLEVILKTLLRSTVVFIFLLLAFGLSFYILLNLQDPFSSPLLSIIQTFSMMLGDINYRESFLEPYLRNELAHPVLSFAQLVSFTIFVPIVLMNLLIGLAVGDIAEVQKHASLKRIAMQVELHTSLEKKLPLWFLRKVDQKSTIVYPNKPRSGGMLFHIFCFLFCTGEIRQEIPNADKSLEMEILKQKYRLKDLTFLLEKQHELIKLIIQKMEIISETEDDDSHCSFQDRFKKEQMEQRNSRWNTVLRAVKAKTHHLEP
Sequence of Transient receptor potential cation channel subfamily M member 8 (Q7Z2W7 whole entry): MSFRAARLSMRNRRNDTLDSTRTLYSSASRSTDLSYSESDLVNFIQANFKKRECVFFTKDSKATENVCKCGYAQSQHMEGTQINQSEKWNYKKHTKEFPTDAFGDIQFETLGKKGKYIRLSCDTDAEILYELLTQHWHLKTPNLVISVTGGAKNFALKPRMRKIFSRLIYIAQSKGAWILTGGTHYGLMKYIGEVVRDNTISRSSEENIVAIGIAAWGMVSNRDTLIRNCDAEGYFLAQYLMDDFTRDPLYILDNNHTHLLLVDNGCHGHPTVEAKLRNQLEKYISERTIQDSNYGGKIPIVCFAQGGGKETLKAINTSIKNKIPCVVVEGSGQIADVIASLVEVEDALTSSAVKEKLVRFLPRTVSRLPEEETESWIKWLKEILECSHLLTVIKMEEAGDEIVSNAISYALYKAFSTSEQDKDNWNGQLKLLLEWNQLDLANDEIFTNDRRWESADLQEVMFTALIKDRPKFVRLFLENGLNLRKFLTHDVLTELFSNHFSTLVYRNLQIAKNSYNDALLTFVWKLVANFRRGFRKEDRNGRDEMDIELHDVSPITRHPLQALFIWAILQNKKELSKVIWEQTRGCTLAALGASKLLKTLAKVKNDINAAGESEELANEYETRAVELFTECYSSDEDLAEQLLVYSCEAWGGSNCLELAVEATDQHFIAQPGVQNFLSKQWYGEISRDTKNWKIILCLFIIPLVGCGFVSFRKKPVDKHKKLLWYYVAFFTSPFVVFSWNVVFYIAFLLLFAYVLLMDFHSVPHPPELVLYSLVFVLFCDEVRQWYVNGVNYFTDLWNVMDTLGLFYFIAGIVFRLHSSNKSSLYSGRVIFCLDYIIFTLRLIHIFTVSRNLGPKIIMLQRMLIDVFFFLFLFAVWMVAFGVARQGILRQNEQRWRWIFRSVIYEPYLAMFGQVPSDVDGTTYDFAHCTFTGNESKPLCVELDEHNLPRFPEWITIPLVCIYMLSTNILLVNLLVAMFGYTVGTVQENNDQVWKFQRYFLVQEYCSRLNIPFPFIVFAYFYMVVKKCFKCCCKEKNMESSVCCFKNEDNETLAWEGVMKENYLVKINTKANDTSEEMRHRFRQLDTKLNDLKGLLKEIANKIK
Sequence of Transient receptor potential cation channel subfamily A member 1 (Rattus norvegicus, UniProt Q6RI86) (Q6RI86 whole entry): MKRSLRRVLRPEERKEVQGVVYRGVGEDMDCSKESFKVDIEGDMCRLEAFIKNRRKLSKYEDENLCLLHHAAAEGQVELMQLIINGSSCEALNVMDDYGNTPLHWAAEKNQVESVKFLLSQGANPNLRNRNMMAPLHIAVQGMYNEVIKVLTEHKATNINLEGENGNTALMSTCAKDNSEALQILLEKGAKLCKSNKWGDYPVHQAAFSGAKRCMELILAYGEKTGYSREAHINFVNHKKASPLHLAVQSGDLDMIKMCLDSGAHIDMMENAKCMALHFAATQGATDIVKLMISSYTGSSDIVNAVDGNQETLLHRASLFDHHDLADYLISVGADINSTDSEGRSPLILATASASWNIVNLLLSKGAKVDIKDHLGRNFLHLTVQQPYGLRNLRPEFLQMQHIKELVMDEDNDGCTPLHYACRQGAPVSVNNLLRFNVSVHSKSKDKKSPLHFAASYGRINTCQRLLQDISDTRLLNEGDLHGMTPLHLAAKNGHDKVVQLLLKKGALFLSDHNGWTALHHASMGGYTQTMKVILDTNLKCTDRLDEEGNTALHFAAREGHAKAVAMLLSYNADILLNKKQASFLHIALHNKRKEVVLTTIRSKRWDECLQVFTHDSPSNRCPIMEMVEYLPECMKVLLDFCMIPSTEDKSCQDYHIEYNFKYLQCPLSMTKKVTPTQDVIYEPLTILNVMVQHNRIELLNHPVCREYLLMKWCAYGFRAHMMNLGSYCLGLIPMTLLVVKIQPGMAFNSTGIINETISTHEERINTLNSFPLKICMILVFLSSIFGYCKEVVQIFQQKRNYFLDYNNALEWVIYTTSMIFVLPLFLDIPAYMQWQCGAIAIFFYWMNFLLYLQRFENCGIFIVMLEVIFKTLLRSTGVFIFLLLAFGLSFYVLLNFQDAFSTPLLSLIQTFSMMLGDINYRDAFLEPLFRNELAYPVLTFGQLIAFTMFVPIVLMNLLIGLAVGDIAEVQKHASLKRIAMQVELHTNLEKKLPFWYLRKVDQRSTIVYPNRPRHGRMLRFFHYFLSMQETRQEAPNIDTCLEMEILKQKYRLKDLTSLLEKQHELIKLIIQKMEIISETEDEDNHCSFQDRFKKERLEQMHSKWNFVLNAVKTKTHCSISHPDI
Sequence of Transient receptor potential cation channel subfamily V member 1 (Q8NER1 whole entry): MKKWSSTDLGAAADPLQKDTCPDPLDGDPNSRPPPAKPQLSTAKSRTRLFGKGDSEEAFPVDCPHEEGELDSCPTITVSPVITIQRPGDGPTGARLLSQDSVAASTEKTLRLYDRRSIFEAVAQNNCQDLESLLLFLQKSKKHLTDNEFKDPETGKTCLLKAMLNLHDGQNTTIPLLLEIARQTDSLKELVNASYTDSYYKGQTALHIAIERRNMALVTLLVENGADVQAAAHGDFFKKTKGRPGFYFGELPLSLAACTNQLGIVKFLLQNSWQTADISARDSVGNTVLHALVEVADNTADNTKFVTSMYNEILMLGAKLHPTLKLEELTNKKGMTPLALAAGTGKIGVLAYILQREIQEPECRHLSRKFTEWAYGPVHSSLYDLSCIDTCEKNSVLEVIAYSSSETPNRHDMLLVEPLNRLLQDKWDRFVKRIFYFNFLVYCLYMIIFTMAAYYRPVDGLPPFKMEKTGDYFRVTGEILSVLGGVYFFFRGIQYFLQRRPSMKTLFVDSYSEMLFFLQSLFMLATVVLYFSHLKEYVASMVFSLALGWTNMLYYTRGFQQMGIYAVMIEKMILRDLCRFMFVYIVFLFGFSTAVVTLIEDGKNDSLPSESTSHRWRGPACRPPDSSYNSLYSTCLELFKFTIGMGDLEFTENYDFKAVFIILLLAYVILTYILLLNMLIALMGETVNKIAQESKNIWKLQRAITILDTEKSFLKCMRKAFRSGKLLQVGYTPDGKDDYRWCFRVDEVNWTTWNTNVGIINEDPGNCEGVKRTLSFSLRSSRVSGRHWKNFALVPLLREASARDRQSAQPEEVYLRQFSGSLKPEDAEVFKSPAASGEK

In the case of C[C@H]1[C@H](F)C[C@@H](C(=O)NCc2cc(-c3cnc(C(F)(F)F)nc3)ncc2F)N1S(=O)(=O)c1ccc(F)cc1, the Cmax [1] is reported as 2510 nM, the CLhep predicted [2] is reported as 17 mL/min/kg and the bioavailability [3] is reported as 12%. It also gave a Papp A→B [4] of 11.2 ×10⁻⁶ cm/s, an IC50 [5] of 36 nM and a fraction unbound [6] of 0.028. It also gave a Cmax [7] of 30 nM, a Cmax [8] of 2330 nM and a Vdss (Rattus norvegicus [9]) of 7.5 L/kg. The inhibition at 10 µM (hERG (KCNH2)) was 14.3%, the IC50 [10] was over 20000 nM and the CLhep predicted [11] was 10 mL/min/kg. For the same compound, the AUC(0-t) at 24 h [12] was 0.56 µM·h, the IC50 [13] was over 20000 nM and the Ratio [14] was 1.81. The IC50 [15] was 8 nM, the Ratio [16] was 1.95 and the solubility kinetic [17] was under 1 µM. The AUC(0-t) at 24 h [18] was 39.6 µM·h, the fraction unbound [19] was 0.02 and the logD [20] was 2.6. For the same compound, the Ratio [21] was 0.02, the AUC(0-t) at 24 h [22] was 32.8 µM·h and the t1/2 (Rattus norvegicus [23]) was 7.5 h.

C[C@H]1[C@H](F)C[C@@H](C(=O)NCc2cc(-c3cnc(C(F)(F)F)nc3)ncn2)N1S(=O)(=O)c1ccc(F)cc1 showed a CLhep predicted [2] of 18 mL/min/kg, a CLhep predicted [11] of 11 mL/min/kg and an IC50 [15] of 64 nM. The solubility kinetic [17] was 53 µM (≈ 28.8 µg/mL) and the logD [20] was 2.5.

Compound C[C@H]1[C@H](F)C[C@@H](C(=O)NCc2cc(-c3cnc(C(F)(F)F)nc3)nc(C3CC3)n2)N1S(=O)(=O)c1ccc(F)cc1 has a CLhep predicted [2] of 22 mL/min/kg, a CLhep predicted [11] of 10 mL/min/kg and an IC50 [15] of 5 nM. For the same compound, the solubility kinetic [17] was under 1 µM and the logD [20] was 3.8.

For O=C(NCc1cc(-c2ccc(C(F)(F)F)nc2)ncn1)[C@@H]1CCCCN1S(=O)(=O)c1ccc(F)cc1, the CLhep predicted [2] was 46 mL/min/kg, the CLhep predicted [11] was 18 mL/min/kg and the IC50 [15] was 2300 nM. It also gave a logD [20] of 3.4.

In the case of C[C@H]1[C@H](F)C[C@@H](C(=O)NCc2cc(-c3cnc(C(F)(F)F)cn3)ncn2)N1S(=O)(=O)c1ccc(F)cc1, the CLhep predicted [2] is reported as 18 mL/min/kg, the CLhep predicted [11] is reported as 14 mL/min/kg and the solubility kinetic [17] is reported as 18 µM (≈ 9.76 µg/mL). It also gave a logD [20] of 2.3.

Work on C[C@H]1[C@H](F)C[C@@H](C(=O)NCc2cc(-c3cnc(C(F)(F)F)nc3)c(C#N)cn2)N1S(=O)(=O)c1ccc(F)cc1 yielded a CLhep predicted [2] of 25 mL/min/kg, a CLhep predicted [11] of 17 mL/min/kg and an IC50 [15] of 96 nM. It also gave a solubility kinetic [17] of 123 µM (≈ 69.7 µg/mL) and a logD [20] of 2.3.

In the case of C[C@@H]1CC[C@@H](C(=O)NCc2cc(-c3ccc(C(F)(F)F)nc3)ncn2)N1S(=O)(=O)c1ccc(F)cc1, the CLhep predicted [2] is reported as 30 mL/min/kg, the CLhep predicted [11] is reported as 19 mL/min/kg and the IC50 [15] is reported as 239 nM. For the same compound, the logD [20] was 4.3.

Work on O=C(NCc1cc(-c2ccc(C(F)(F)F)nc2)ncn1)[C@@H]1C[C@@H](F)CN1S(=O)(=O)c1ccc(F)cc1 yielded a CLhep predicted [2] of 10 mL/min/kg, a CLhep predicted [11] of 5 mL/min/kg and an IC50 [15] of 1200 nM. It also gave a logD [20] of 2.4.

For C[C@H]1[C@H](F)C[C@@H](C(=O)NCc2c(F)cnc(-c3cnc(C(F)(F)F)nc3)c2F)N1S(=O)(=O)c1ccc(F)cc1, the CLhep predicted [2] was 36 mL/min/kg, the CLhep predicted [11] was 14 mL/min/kg and the IC50 [15] was 328 nM. The solubility kinetic [17] was 8 µM (≈ 4.62 µg/mL) and the logD [20] was 2.5.

C[C@H]1[C@H](F)C[C@@H](C(=O)NCc2cc(-c3cnc(C(F)(F)F)nc3)ncc2Cl)N1S(=O)(=O)c1ccc(F)cc1 showed a CLhep predicted [2] of 20 mL/min/kg, a CLhep predicted [11] of 11 mL/min/kg and an IC50 [15] of 5 nM. It also gave a solubility kinetic [17] of under 1 µM.

For C[C@H]1[C@H](F)C[C@@H](C(=O)NCc2cc(-c3cnc(C(F)(F)F)nc3)ncc2C#N)N1S(=O)(=O)c1ccc(F)cc1, the CLhep predicted [2] was 16 mL/min/kg, the CLhep predicted [11] was 9 mL/min/kg and the IC50 [15] was 10 nM. It also gave a solubility kinetic [17] of 14 µM (≈ 7.93 µg/mL).

Work on C[C@H]1[C@H](F)C[C@@H](C(=O)NCc2cc(-c3cnc(C(F)(F)F)nc3)c(Cl)cn2)N1S(=O)(=O)c1ccc(F)cc1 yielded a CLhep predicted [2] of 21 mL/min/kg, a CLhep predicted [11] of 15 mL/min/kg and an IC50 [15] of 13 nM. It also gave a solubility kinetic [17] of 8 µM (≈ 4.61 µg/mL) and a logD [20] of 2.5.

With O=C(NCc1cc(-c2ccc(C(F)(F)F)nc2)ncn1)[C@@H]1CCCN1S(=O)(=O)c1ccc(F)cc1 the CLhep predicted [2] was 43 mL/min/kg, the CLhep predicted [11] was 16 mL/min/kg and the IC50 [15] was 154 nM. It also gave a logD [20] of 2.7.

For C[C@H]1[C@H](F)C[C@@H](C(=O)NCc2ccnc(-c3cnc(C(F)(F)F)nc3)c2)N1S(=O)(=O)c1ccc(F)cc1, the CLhep predicted [2] was 25 mL/min/kg, the CLhep predicted [11] was 12 mL/min/kg and the solubility kinetic [17] was under 1 µM. The logD [20] was 3.

In the case of O=C(NCc1cc(-c2ccc(C(F)(F)F)nc2)ncn1)[C@@H]1CCN1S(=O)(=O)c1ccc(F)cc1, the CLhep predicted [2] is reported as 27 mL/min/kg, the CLhep predicted [11] is reported as 10 mL/min/kg and the IC50 [15] is reported as 1500 nM. For the same compound, the logD [20] was 2.4.

With C[C@H]1[C@H](F)C[C@@H](C(=O)NCc2cc(-c3cnc(C(F)(F)F)nc3)ccn2)N1S(=O)(=O)c1ccc(F)cc1 the CLhep predicted [2] was 18 mL/min/kg, the CLhep predicted [11] was 16 mL/min/kg and the solubility kinetic [17] was 132 µM (≈ 71.5 µg/mL). It also gave a logD [20] of 3.3.

C[C@H]1[C@H](F)C[C@@H](C(=O)NCc2cc(-c3cnc(C(F)(F)F)nc3)c(F)cn2)N1S(=O)(=O)c1ccc(F)cc1 gave a CLhep predicted [2] of 18 mL/min/kg, a CLhep predicted [11] of 13 mL/min/kg and an IC50 [15] of 33 nM. The solubility kinetic [17] was 84 µM (≈ 47 µg/mL) and the logD [20] was 2.6.

With O=C(NCc1cc(-c2ccc(C(F)(F)F)nc2)ncn1)[C@@H]1C[C@H](F)CN1S(=O)(=O)c1ccc(F)cc1 the CLhep predicted [2] was 40 mL/min/kg, the CLhep predicted [11] was 7 mL/min/kg and the IC50 [15] was 4400 nM. It also gave a logD [20] of 1.8.

For C[C@H]1CC[C@@H](C(=O)NCc2cc(-c3ccc(C(F)(F)F)nc3)ncn2)N1S(=O)(=O)c1ccc(F)cc1, the CLhep predicted [2] was 47 mL/min/kg, the CLhep predicted [11] was 19 mL/min/kg and the IC50 [15] was 13 nM. For the same compound, the logD [20] was 2.9.

For C[C@H]1[C@H](F)C[C@@H](C(=O)NCc2cc(-c3ccc(C(F)(F)F)nc3)ncn2)N1S(=O)(=O)c1ccc(F)cc1, the CLhep predicted [2] was 19 mL/min/kg, the CLhep predicted [11] was 10 mL/min/kg and the IC50 [15] was 179 nM. For the same compound, the solubility kinetic [17] was 2 µM (≈ 1.08 µg/mL) and the logD [20] was 2.7.
